Assays:
[1] = system: E. coli strains with A2503C, A2059G or A2059C in the 23S rRNA; assay: MIC against erythromycin-resistant strains with 23S rRNA mutations; type: cell-based, Escherichia coli; details: Table S2 (not available)
In short: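 Broth microdilution in Müller-Hinton broth with E. coli grown at 37°C. Test compounds started at 128 μM and were serially two-fold diluted, then halved again on adding bacteria to 2.5 × 10^4 CFU/well. Plates sealed and incubated overnight at 37°C. MIC taken as the lowest concentration preventing visible growth.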

[2] = molecular target: E. coli ribosomes on H-ns-PPP mRNA (Escherichia coli, UniProt P60723); assay: Toeprinting assay in fully reconstituted in vitro translation system; type: biochemical; details: 1-100 μM peptide, 100 μM thiostrepton; 15 min 37°C

| SMILES | Change in MIC with 23S rRNA mutations versus wildtype (in words) [1] | Toeprint result (in words) [2] |
| --- | --- | --- |
| CC[C@H]1OC(=O)[C@H](C)[C@@H](O[C@H]2C[C@@](C)(OC)[C@@H](O)[C@H](C)O2)[C@H](C)[C@@H](O[C@@H]2O[C@H](C)C[C@H](N(C)C)[C@H]2O)[C@](C)(O)C[C@@H](C)C(=O)[C@H](C)[C@@H](O)[C@]1(C)O [erythromycin] | increased MIC | – |
| C=C(NC(=O)C(=C)NC(=O)c1csc(C2=N[C@@H]3c4csc(n4)[C@H]4NC(=O)c5csc(n5)[C@H]([C@](C)(O)[C@@H](C)O)NC(=O)[C@H]5CSC(=N5)/C(=C/C)NC(=O)[C@H]([C@@H](C)O)NC(=O)c5csc(n5)[C@]3(CC2)NC(=O)[C@H](C)NC(=O)C(=C)NC(=O)[C@H](C)NC(=O)[C@H]([C@@H](C)CC)N[C@@H]2C=Cc3c([C@H](C)O)cc(nc3[C@H]2O)C(=O)O[C@@H]4C)n1)C(N)=O [thiostrepton] | – | ribosomes can initiate at the AUG start codon but cannot translate further |

— paper PMC6219704 (Cell chemical biology, 2018)
